Experimental data from ChEMBL document CHEMBL2150892, “Neuroprotective Tri- and Tetracyclic BChE Inhibitors Releasing Reversible Inhibitors upon Carbamate Transfer” (ACS Med Chem Lett, 2012).
pIC50, pKi: −log10 of the molar value. Activity calls are given as the source filed them. The rule behind the calls is not given here.

Assays:
Cholinesterase [1] = target: T1, Cholinesterase (Equus caballus, UniProt P81908); assay: Inhibition of equine serum BChE using acetylthiocholine as substrate after 2 mins; conditions: for pIC50: read-out: IC50
Method in brief: (§1)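 Enzyme sources were electric eel AChE and equine serum BChE. Values are means of at least three independent determinations.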

[2] = Selectivity ratio of IC50 for Electric eel AChE to IC50 for equine serum BChE
Method in brief: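 Selectivity ratio calculated as IC50(AChE)/IC50(BChE). AChE was from electric eel and BChE from equine serum. Each IC50 is a mean of at least three independent determinations.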

HT-22 [3] = assay: Neuroprotective activity against glutamate-induced oxidative stress in mouse HT22 cells assessed as reduction of intracellular ROS formation at 10 uM after 24 hrs by MTT assay; assay type: functional, cell-based
Method in brief: (§2)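 Murine hippocampal HT-22 cells, which lack ionotropic glutamate receptors, were challenged with extracellular glutamate to cause oxidative (oxytotic) cell death. Compounds were tested at 10 μM and 5 μM against this glutamate-induced toxicity.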

Acetylcholinesterase [4] = target: T2, Acetylcholinesterase (Electrophorus electricus, UniProt O42275); assay: Time dependent inhibition of Electric eel AChE assessed as stability constants of inhibitor-enzyme complex using acetylthiocholine as substrate after 60 mins
Cholinesterase [5] = target: T1, Cholinesterase; assay: Time dependent inhibition of equine serum BChE assessed as stability constants of inhibitor-enzyme complex using acetylthiocholine as substrate after 60 mins
Acetylcholinesterase [6] = target: T2, Acetylcholinesterase; assay: Inhibition of Electric eel AChE using acetylthiocholine as substrate after 2 mins; conditions: for pIC50: read-out: IC50; for IC50: read-out: pIC50 (converted); method in brief: as §1
[7] = Antioxidant activity assessed as trolox equivalents of peroxyl radical scavenging activity by ORAC assay; assay type: functional
Method in brief: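 ORAC assay: measures how well each compound protects fluorescein from destruction by peroxyl radicals. Capacity is expressed as trolox equivalents, with trolox as the reference.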

HT-22 [8] = assay: Neuroprotective activity against glutamate-induced oxidative stress in mouse HT22 cells assessed as reduction of intracellular ROS formation at 5 uM after 24 hrs by MTT assay; assay type: functional, cell-based; method in brief: as §2
[9] = target: Acetylcholinesterase (Electrophorus electricus) (UniProt O42275); assay: Inhibition of Electric eel AChE using acetylthiocholine as substrate at 100 uM after 2 mins
Method in brief: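 Enzyme sources were electric eel AChE and equine serum BChE. Values are means of at least three independent determinations. Single-point entries are % inhibition at 100 μM.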

[10] = target: Acetylcholinesterase (Electrophorus electricus) (UniProt O42275); assay: Time dependent inhibition of Electric eel AChE assessed as stability constants of inhibitor-enzyme complex using acetylthiocholine as substrate at 10 to 50 nM after 60 mins

T2 sequence (O42275 whole entry): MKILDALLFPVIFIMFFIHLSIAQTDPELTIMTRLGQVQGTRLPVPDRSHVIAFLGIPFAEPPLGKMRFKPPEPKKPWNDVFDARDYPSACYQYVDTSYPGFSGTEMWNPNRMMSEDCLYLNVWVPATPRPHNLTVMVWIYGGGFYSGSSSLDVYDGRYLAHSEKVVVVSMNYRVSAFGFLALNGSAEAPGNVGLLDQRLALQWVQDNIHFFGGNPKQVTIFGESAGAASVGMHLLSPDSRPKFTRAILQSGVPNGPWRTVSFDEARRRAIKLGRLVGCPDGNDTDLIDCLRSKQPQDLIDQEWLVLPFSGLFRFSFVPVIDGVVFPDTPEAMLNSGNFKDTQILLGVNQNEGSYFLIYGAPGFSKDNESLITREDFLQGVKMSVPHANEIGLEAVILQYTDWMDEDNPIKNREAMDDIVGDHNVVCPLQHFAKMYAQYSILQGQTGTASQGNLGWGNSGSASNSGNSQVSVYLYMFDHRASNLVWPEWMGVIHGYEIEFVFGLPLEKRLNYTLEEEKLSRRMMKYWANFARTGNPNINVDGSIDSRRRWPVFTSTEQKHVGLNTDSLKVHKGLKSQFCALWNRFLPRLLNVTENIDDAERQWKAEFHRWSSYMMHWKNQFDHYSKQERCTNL
T1 sequence (P81908 whole entry): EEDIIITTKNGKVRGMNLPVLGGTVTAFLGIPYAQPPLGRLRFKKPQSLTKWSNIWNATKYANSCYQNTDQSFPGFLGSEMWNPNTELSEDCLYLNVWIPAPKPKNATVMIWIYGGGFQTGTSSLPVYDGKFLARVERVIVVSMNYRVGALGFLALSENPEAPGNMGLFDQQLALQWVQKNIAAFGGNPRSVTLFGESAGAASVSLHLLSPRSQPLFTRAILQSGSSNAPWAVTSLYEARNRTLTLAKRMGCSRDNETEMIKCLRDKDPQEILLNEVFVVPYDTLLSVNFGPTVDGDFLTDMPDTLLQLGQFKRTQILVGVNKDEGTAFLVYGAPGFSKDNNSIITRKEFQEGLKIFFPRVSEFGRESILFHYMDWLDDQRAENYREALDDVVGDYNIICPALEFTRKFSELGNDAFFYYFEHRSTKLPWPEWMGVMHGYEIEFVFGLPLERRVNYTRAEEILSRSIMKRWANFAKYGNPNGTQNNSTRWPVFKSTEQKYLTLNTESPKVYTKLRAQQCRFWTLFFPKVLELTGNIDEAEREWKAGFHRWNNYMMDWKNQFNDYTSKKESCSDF
Acetylcholinesterase (Electrophorus electricus), sequence (O42275 24-633 limits assumed): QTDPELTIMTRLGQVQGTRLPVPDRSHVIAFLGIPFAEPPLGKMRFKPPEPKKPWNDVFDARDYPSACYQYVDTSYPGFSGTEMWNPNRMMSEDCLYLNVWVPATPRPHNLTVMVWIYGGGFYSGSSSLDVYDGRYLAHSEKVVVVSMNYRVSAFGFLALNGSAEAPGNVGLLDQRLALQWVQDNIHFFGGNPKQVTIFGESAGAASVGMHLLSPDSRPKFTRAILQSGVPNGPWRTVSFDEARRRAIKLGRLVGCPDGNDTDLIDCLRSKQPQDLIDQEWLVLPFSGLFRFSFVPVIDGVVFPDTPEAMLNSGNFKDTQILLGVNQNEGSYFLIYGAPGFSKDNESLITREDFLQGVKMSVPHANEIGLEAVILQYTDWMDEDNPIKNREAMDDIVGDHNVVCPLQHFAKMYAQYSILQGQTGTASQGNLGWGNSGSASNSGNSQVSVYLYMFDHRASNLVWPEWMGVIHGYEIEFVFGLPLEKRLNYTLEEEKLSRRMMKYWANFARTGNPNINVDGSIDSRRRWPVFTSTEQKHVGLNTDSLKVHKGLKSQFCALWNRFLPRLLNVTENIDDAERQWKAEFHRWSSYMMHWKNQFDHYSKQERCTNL

For `CCN(C)C(=O)Oc1ccc2c(c1)CN1CCc3ccccc3C1N2C` (configuration not stated), the pIC50 (Cholinesterase [1]) was 6.35, the IC50 (Cholinesterase [1]; read-out: pIC50 (converted)) was 24.5 µM and the Ratio IC50 [2] was 54.2. The Activity (HT-22 [3]) was “inactive”, the pKi (Acetylcholinesterase [4]) was 5.95 and the pKi (Cholinesterase [5]) was 6.56. For the same compound, the pIC50 (Acetylcholinesterase [6]) was 4.61, the IC50 (Acetylcholinesterase [6]) was 234 µM and the Ratio [7] was 0.65.

In the case of `CC(C)c1ccc(NC(=O)Oc2ccc3c(c2)CN2CCCC2N3C)cc1` (configuration not stated), the pIC50 (Cholinesterase [1]) was 5.52 and the Ratio IC50 [2] was greater than 66.6.

In the case of `CCCCCCCNC(=O)Oc1ccc2c(c1)CN1CCCc3ccccc3C1N2C` (configuration not stated), the pIC50 (Cholinesterase [1]) was 7.34, the Ratio IC50 [2] was greater than 4000 and the Activity (HT-22 [3]) was “Active”. It also gave a Ratio [7] of 0.86.

With `CN1c2ccc(O)cc2CN2CCCc3ccccc3C21` (configuration not stated) the pIC50 (Cholinesterase [1]) was 5.14, the Activity (HT-22 [8]) was “Active” and the Ratio IC50 [2] was 5.2. The Activity (HT-22 [3]) was “Active”, the pIC50 (Acetylcholinesterase [6]) was 4.42 and the Ratio [7] was 2.48.

In the case of `CN1c2ccc(O)cc2CN2CCCC21` (configuration not stated), the pIC50 (Cholinesterase [1]) was 4.39, the Activity (HT-22 [8]) was “Active” and the Ratio IC50 [2] was 0.75. For the same compound, the Activity (HT-22 [3]) was “Active”, the pIC50 (Acetylcholinesterase [6]) was 4.51 and the IC50 (Acetylcholinesterase [6]) was 30.2 µM. For the same compound, the Ratio [7] was 3.43.

For `CCCCCCCNC(=O)Oc1ccc2c(c1)CN1CCCC1N2C` (configuration not stated), the pIC50 (Cholinesterase [1]) was 5.71, the Activity (HT-22 [8]) was “Active” and the Ratio IC50 [2] was 16.6. The Activity (HT-22 [3]) was “Active”, the pIC50 (Acetylcholinesterase [6]) was 4.49 and the Ratio [7] was 1.03.

Work on `CC(C)c1ccc(NC(=O)Oc2ccc3c(c2)CN2CCc4ccccc4C2N3C)cc1` (configuration not stated) yielded a pIC50 (Cholinesterase [1]) of 6.88 and a Ratio IC50 [2] greater than 1500.

Compound `COc1cccc(NC(=O)Oc2ccc3c(c2)CN2CCc4ccccc4C2N3C)c1` (configuration not stated) has a pIC50 (Cholinesterase [1]) of 6.66 and a Ratio IC50 [2] greater than 900.

In the case of `CN1c2ccccc2CN2CCc3ccccc3C21` (configuration not stated), the pIC50 (Cholinesterase [1]) was 4.36, the Ratio IC50 [2] was 3.3 and the Activity (HT-22 [3]) was “inactive”. The pIC50 (Acetylcholinesterase [6]) was 3.84 and the Ratio [7] was 0.92.

For `CN1c2ccc(O)cc2CN2CCc3ccccc3C21` (configuration not stated), the pIC50 (Cholinesterase [1]) was 4.35, the Activity (HT-22 [8]) was “Active” and the Ratio IC50 [2] was 2.5. For the same compound, the Activity (HT-22 [3]) was “Active”, the pIC50 (Acetylcholinesterase [6]) was 3.96 and the Ratio [7] was 2.87.

With `Cc1ccccc1NC(=O)Oc1ccc2c(c1)CN1CCc3ccccc3C1N2C` (configuration not stated) the pIC50 (Cholinesterase [1]) was 6.84 and the Ratio IC50 [2] was greater than 1350.

For `COc1ccc2c(c1)CN1CCc3ccccc3C1N2C` (configuration not stated), the pIC50 (Cholinesterase [1]) was 4.25, the Activity (HT-22 [8]) was “inactive” and the Ratio IC50 [2] was 4.2. It also gave a pIC50 (Acetylcholinesterase [6]) of 3.63 and a Ratio [7] of 0.51.

For `Cc1ccccc1NC(=O)Oc1ccc2c(c1)CN1CCCC1N2C` (configuration not stated), the pIC50 (Cholinesterase [1]) was 5.39, the Ratio IC50 [2] was 16.1 and the pIC50 (Acetylcholinesterase [6]) was 4.18.

With `CN1c2ccccc2CN2CCCc3ccccc3C21` (configuration not stated) the pIC50 (Cholinesterase [1]) was 4.63 and the Ratio IC50 [2] was greater than 8.4.

For `COc1ccc2c(c1)CN1CCCc3ccccc3C1N2C` (configuration not stated), the pIC50 (Cholinesterase [1]) was 4.53, the Ratio IC50 [2] was greater than 6.7 and the Ratio [7] was 1.2.

In the case of `CN1c2ccccc2CN2CCCC21` (configuration not stated), the pIC50 (Cholinesterase [1]) was 4.41, the Ratio IC50 [2] was 3.4 and the pIC50 (Acetylcholinesterase [6]) was 3.88.

With `CCCCCCCNC(=O)Oc1ccc2c(c1)CN1CCc3ccccc3C1N2C` (configuration not stated) the inhibition [9] was “inactive”, the pIC50 (Cholinesterase [1]) was 7.22 and the inhibition [10] was “inactive”. The Ratio IC50 [2] was greater than 15000, the Activity (HT-22 [3]) was “Active” and the pKi (Cholinesterase [5]) was 7.90. It also gave a Ratio [7] of 0.3.

Work on `COc1cccc(NC(=O)Oc2ccc3c(c2)CN2CCCC2N3C)c1` (configuration not stated) yielded a pIC50 (Cholinesterase [1]) of 5.12, a Ratio IC50 [2] of 5.3 and a pIC50 (Acetylcholinesterase [6]) of 4.40.
